According to ChEMBL document CHEMBL1135823, “Discovery and SAR of a novel selective and orally bioavailable nonpeptide classical competitive inhibitor class of protein-tyrosine phosphatase 1B” (J Med Chem, 2002):
Where “and” joins values, the source holds several entries; their conditions need not be identical. Equal entries are not always repeated.

Columns and labels:
[1] = Pharmacokinetic Parameter Vss was reported for Protein Tyrosine Phosphatase 1B; assay type: ADME, organism-based; conditions: in vivo; read-out: Vss
[2] = Oral bioavailability; assay type: ADME, organism-based; conditions: eutheria, in vivo, read-out: f (po)
[3] = Pharmacokinetic Parameter t1/2 was reported for Protein Tyrosine Phosphatase 1B; assay type: ADME, organism-based; conditions: in vivo
[4] = Pharmacokinetic Parameter clearance was reported for Protein Tyrosine Phosphatase 1B; assay type: ADME, organism-based; conditions: in vivo
[5] = biological target: T1, Receptor-type tyrosine-protein phosphatase C (Homo sapiens, UniProt P08575); assay: Inhibitory effect against human CD45 tyrosine phosphatase using p-nitrophenyl phosphate substrate at a pH 7.0
T1 sequence (P08575 whole entry): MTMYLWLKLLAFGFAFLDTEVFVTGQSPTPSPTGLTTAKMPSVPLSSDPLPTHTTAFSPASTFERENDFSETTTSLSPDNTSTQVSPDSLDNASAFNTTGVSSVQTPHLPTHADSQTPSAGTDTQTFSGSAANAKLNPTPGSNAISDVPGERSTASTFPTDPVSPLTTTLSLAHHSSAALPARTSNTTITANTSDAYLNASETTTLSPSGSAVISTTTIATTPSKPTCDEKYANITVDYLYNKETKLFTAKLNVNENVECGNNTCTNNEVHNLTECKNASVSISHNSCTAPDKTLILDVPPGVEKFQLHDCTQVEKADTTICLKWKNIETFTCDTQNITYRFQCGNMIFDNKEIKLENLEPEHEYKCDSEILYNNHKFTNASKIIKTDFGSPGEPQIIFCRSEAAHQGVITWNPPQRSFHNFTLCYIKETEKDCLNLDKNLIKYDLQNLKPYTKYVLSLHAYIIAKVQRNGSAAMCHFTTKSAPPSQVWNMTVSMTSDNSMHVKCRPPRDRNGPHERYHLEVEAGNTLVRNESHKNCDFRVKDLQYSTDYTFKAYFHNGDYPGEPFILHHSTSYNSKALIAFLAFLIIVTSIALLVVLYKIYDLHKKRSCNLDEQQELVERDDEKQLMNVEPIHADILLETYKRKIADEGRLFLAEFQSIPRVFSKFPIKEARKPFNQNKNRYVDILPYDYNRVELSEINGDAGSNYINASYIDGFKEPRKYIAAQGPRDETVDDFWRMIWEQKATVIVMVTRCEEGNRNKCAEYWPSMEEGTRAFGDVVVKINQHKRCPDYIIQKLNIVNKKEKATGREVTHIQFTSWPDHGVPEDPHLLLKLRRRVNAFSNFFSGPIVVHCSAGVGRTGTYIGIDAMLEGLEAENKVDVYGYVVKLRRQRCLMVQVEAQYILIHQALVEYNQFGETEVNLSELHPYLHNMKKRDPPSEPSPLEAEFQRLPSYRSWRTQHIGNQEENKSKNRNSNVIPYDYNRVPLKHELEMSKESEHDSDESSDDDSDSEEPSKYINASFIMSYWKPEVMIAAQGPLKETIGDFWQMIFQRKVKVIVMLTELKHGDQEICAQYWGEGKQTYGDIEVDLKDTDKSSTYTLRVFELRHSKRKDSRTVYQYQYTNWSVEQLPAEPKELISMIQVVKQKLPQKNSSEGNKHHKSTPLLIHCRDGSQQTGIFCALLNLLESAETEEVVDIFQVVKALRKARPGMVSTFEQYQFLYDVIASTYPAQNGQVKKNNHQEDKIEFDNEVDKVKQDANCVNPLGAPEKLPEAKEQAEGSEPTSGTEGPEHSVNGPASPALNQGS
In short: (§1)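 Ki from pNPP hydrolysis assays at pH 7 with recombinant PTPs (CD45, LAR, PTPα).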

[6] = biological target: T2, Tyrosine-protein phosphatase non-receptor type 1 (Homo sapiens, UniProt P18031); assay: Inhibitory effect against recombinant human protein-tyrosine phosphatase 1B (PTP1B), using p-nitrophenyl phosphate substrate at pH 5.5.
T2 sequence (P18031 whole entry): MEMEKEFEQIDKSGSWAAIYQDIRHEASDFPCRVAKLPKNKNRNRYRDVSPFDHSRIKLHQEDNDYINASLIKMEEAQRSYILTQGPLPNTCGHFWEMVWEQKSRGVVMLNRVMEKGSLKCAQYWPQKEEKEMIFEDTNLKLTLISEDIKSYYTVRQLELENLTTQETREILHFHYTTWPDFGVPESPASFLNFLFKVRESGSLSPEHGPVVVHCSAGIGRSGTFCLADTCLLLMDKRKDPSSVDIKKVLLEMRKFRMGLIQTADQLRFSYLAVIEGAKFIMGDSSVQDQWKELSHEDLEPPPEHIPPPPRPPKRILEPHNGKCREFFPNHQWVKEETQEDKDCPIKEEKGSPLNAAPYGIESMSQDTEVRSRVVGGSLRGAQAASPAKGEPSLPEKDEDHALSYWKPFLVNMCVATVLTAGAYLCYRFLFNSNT

[7] = biological target: Receptor-type tyrosine-protein phosphatase alpha (Homo sapiens, UniProt P18433); assay: Inhibitory effect against human Protein-tyrosine phosphatase alpha (PTPalpha) using p-nitrophenyl phosphate substrate at a pH 7.0; in short: as §1
Chain of Receptor-type tyrosine-protein phosphatase alpha (P18433 whole entry): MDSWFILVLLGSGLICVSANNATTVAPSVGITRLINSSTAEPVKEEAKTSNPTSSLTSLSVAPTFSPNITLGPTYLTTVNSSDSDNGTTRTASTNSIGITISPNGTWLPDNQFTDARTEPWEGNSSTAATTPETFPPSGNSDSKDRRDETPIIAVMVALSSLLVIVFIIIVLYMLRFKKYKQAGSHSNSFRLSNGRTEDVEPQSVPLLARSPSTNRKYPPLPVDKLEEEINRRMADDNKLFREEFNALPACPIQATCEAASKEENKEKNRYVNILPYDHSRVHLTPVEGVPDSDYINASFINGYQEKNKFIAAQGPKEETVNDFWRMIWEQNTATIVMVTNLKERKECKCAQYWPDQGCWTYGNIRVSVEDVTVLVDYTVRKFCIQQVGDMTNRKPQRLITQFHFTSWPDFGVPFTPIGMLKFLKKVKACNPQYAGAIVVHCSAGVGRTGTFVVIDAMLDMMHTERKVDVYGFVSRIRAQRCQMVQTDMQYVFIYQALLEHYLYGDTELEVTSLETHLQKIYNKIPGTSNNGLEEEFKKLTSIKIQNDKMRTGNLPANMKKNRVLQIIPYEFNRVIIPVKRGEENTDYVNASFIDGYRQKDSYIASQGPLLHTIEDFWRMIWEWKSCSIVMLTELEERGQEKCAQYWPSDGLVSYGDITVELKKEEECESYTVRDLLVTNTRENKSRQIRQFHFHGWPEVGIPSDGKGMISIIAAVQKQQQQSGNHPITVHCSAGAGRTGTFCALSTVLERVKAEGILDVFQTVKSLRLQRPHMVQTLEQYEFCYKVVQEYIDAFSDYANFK

[8] = biological target: Receptor-type tyrosine-protein phosphatase F (Homo sapiens, UniProt P10586); assay: Inhibitory effect against human Protein-tyrosine phosphatase Lar using p-nitrophenyl phosphate substrate at a pH 7.0; in short: as §1
Chain of Receptor-type tyrosine-protein phosphatase F (P10586 whole entry): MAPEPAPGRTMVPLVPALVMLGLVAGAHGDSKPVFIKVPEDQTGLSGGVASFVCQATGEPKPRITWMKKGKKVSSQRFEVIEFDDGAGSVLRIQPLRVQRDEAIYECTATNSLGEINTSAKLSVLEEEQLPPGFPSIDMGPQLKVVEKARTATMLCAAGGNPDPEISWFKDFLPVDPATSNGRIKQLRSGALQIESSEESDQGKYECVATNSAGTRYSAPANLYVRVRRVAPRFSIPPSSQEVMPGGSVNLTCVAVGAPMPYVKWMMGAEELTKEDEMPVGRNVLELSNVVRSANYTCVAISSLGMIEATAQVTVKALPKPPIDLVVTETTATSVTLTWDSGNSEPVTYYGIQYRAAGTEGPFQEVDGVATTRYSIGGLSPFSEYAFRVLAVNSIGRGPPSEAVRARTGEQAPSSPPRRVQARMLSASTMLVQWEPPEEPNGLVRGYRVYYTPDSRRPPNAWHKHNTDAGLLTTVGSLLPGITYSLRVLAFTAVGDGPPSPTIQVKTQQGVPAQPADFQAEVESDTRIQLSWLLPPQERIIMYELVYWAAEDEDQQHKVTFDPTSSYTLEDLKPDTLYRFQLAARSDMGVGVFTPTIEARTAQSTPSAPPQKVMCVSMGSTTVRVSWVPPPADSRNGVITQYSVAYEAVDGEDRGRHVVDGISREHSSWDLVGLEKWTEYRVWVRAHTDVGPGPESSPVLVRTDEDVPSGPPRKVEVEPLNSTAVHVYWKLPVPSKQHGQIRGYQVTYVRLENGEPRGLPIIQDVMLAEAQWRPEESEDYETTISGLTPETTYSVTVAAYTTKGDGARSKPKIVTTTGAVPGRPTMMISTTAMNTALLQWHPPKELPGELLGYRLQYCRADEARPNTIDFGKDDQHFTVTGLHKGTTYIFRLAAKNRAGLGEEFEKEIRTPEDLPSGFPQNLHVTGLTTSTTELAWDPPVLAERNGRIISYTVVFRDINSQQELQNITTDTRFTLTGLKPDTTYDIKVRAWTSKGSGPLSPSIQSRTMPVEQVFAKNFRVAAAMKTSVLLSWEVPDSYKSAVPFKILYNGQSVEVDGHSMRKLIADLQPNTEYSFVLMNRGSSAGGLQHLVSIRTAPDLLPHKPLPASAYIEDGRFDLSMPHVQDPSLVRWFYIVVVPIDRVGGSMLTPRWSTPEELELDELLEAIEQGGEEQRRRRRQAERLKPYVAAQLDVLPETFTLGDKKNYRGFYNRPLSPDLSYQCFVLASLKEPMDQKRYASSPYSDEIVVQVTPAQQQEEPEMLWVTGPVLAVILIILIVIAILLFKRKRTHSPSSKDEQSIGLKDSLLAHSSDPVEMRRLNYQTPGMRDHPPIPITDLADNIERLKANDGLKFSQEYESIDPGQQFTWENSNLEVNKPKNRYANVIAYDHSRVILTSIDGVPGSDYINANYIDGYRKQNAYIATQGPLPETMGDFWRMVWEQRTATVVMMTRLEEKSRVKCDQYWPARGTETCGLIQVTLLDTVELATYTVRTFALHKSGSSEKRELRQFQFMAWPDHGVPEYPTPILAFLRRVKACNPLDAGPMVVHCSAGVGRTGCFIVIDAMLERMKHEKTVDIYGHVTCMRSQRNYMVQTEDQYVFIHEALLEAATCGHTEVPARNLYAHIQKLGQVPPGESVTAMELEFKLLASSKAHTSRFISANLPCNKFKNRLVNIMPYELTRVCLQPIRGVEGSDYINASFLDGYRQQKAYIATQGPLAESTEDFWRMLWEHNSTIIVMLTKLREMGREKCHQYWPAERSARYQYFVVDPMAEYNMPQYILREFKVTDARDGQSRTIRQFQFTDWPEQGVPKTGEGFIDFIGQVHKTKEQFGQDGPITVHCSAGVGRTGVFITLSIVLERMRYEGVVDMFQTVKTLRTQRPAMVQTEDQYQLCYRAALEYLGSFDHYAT

[9] = biological target: T2, Tyrosine-protein phosphatase non-receptor type 1; assay: Inhibition of human recombinant Protein-tyrosine phosphatase 1B.
In short: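 Enzyme is a soluble recombinant human PTP1B (residues 1–321). Ki is measured at pH 5.5 with p-nitrophenyl phosphate (pNPP) as substrate.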

Vd [1]: 0.9 L/kg
bioavailability [2]: 13%
half-life [3]: 2.82 h
clearance [4]: 6.4 mL/min/kg
Ki [5]: 1400 µM
Ki [6]: 0.27 µM
Ki [7]: 2100 µM
Ki [8]: 2100 µM
Ki [9]: 3.2 µM and 7.2 µM
SMILES: O=C(O)C(=O)Nc1sc2c(c1C(=O)O)CCN(CCc1ccccc1)C2
